# Screens deposited in PubChem BioAssay by several laboratories.
# Hits are enriched below; roughly 5.9% of the tested compounds scored in any of these assays.
# Measles CPE = protection of cells from measles virus | Measles virus-infected cells, CPE protection, absorbance | protection (pct of control), % at 4 µM | actives 1.5% (n = 140,000) | AID 841; in the data active = protection mostly above about 24%, no sharp cut-off; inactive = mostly below about 26%
# HIV Rev-RRE inh = HIV Rev-RRE protein-RNA interaction inhibition; P05866; inhibition, % at 8 µM; Rev peptide-RRE RNA binding, FRET; actives 0.79% (n = 97,000);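 active = inhibition above the screen-wide mean plus 3 SD, cut at about 35% in these data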;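 note: 0% = median DMSO wells and 100% = median Neomycin B control wells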
# Target sequence (P05866 whole entry, looked up): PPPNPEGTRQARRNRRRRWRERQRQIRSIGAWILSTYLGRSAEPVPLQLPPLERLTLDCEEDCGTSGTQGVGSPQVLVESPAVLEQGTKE
#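 Material: labelled RRE RNA duplex and labelled Rev peptide / Buffer or medium: HEPES pH 7.5 salt buffer with EDTA / Compound dosing: single point, 8 µM final nominal compound concentration / Benchmarks: DMSO low control, neomycin B high control / Timing: 5 min preincubation and 15 min binding, 25 °C / Technique: FRET fluorescence readout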
# Cav3 T inh = inhibitors of human Cav3.2 T-type calcium channel | Cav3.2-expressing cells, Fluo-4 calcium fluorescence FDSS; hits give low values | B-score at 10 µM | actives 4% (n = 100,000) | AID 449739;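 active = single-dose well whose peak fluorescence ratio is a statistical outlier from its plate by either plate-standardised score or position-corrected B-score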
# PTK2B oligo ant = blocks oligomerization of human Pyk2 in cells. Q293 cells, Pyk2 FERM NanoBiT luminescence; hits give low values. z-score (the deposit names both 25 µM and 10 µM). actives 0.83% (n = 99,000). AID 1347419;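 active = Z-score of -3 or lower, scaled per plate to the spread of control and sample wells; inactive = z-score above -3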;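 note: negative z-score means lost luminescence so less FERM oligomerization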
# Phagocytosis inh = blocks phagocytosis by macrophages; J774A.1 macrophage IgG-bead phagocytosis, imaging; inhibition, % at 5 µM; actives 0.07% (n = 110,000); AID 1029;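 active = inhibition above the mean of the plate negative controls plus 5 SD, cut at about 13% in these data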;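 note: phagocytic index as fraction of beads internalized from green versus red external bead signal; plate controls were DMSO negative control for no effect and cytochalasin-D positive control for full effect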
# hDAT+cocaine = human DAT dopamine uptake with cocaine, either direction; B-score at 10 µM; AID 449768; LLC-PK1 hDAT cells, [14C]-dopamine uptake with cocaine IC80; actives deviate in either direction; actives 1.3% (n = 110,000);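 active = Z score or B-score, a plate-position-corrected score, falls beyond the plate's 99.7% confidence bounds, in either direction; inactive = both scores lie inside the 99.7% bounds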;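 note: scored against the spread of the other compound wells on the same plate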
# The depositor's hits bear a star; x = no result given; [ ] = dose if it differs, or a comment.
SMILES,Measles CPE,HIV Rev-RRE inh,Cav3 T inh,PTK2B oligo ant,Phagocytosis inh,hDAT+cocaine
COc1ccc(C(=O)CSc2nnc(CCc3ccccc3)n2-c2ccccc2)cc1,24.5*,1.8,-2.03,-1.29,-0.2,0.125
COCCn1c(-c2ccc(OC(F)(F)C(F)C(F)(F)F)cc2)nc2c1c(=O)[nH]c(=O)n2CC(C)C (stereo not given),13.3,-4.0,-0.491,-0.55,-1.7,-0.534
Cc1ccc(C(=O)Nc2ccc3c(c2)OCO3)cc1S(=O)(=O)N1CCCC1,x,2.7,-0.441,-0.88,-0.7,1.44
CCCC(=O)NC(C)c1nc(-c2ccc(C)cc2)no1 (stereo not given),x,x,0.493,x,x,-0.564
CC1(C)[C@@H](O)CC[C@]2(C)C3C(O)C=C4[C@H]5C[C@@](C)(C(=O)O)CC[C@]5(C)CC[C@]4(C)[C@]3(C)CC[C@@H]12 (stereo not given in full),x,x,-1.61,x,x,2.57
O=C(NNC1=C(C(=O)C(F)(F)F)CCC1)c1cccc(Cl)c1,2.3,2.0,-7.56*,0.45,-2.9,1.1
CCC1CCCCN1C(=O)c1cc(-c2ccc(Cl)c(Cl)c2)on1 (stereo not given),5.7,x,-0.696,-0.69,x,0.997
COC(=O)C(C)Sc1nc2c(c(-c3ccc(OC)cc3)c1C#N)-c1ccccc1C2=O (stereo not given),x,3.4,-2.15,-1.83,x,0.518
Cc1ccccc1C(=O)OCCCN=C1NS(=O)(=O)c2ccccc21,2.0,-0.3,-0.158,0.58,x,0.809
Cc1ccc(-c2noc(CN(C(=O)CCCCCN3C(=O)c4ccccc4C3=O)C(C)C)n2)cc1,18.9,-0.3,-4.85*,0.26,-0.7,1.76
Cc1sc(NC(=O)c2ccco2)c(CN2CCC(C)CC2)c1C,3.9,8.8,-5.17*,-0.46,-0.6,-0.0272
CCOC(=O)/C(=C\c1cccnc1)C(=O)c1cc(C(C)=O)c(Nc2ccccc2)s1,17.3,6.9,4.14*,-2.06,4.2,-0.861
Fc1ccccc1CSc1ncnc2sc3c(c12)CCCC3,8.2,x,x,x,-6.5,x
COC(=O)[C@H]1C[C@H]1[C@@H](NC(=O)c1ccc[nH]1)c1ccccc1,x,x,-0.853,x,x,1.05
CC(NC(=O)CCSc1nc(-c2ccco2)cc(C(F)(F)F)n1)c1ccccc1 (stereo not given),5.5,5.1,-5.96*,0.47,-4.0,-0.0123
Cc1ccc(C(=O)Nc2ccc(Br)cc2)cc1S(=O)(=O)Nc1ccccn1,4.0,x,x,x,-5.5,x
CCSC1=C(C#N)C(c2ccccc2Cl)C(C(=O)c2cccs2)C(O)(C(F)(F)F)N1 (stereo not given),12.6,11.0,-9.22*,0.09,0.1,0.973
O=C(c1cc2ccccc2oc1=O)N(Cc1cccs1)Cc1ccccc1Cl,18.5,7.6,-7.12*,-2.67,x,2.53*
COc1ccc(Cl)cc1NC(=O)Cn1cccc1,33.8*,-2.8,-0.475,-0.22,-1.9,-0.432
CCOC(=O)/C(N=Nc1sc(C(=O)OC)c(C)c1C(=O)OCC)=C(\O)CCl,4.2,x,x,x,-6.3,x
Cc1ccc(NC(=O)c2cc3ccccc3o2)cc1S(=O)(=O)N(C)C,10.8,-1.4,0.0907,-3.18*,0.5,-0.0306
O=c1[nH]c2cc(Br)cnc2nc1/C=C(\O)c1ccc(F)cc1,6.3,59.9*,-1.47,0.89,x,0.0458
COc1ccc(-c2c(C#N)c(N)nc3c2CCCCCC3)cc1OC,41.9*,6.3,0.0527,0.59,-0.4,-0.629
COc1ccc(-n2c(C)cc(/C=C3\C(=O)NN(c4ccccc4)C3=O)c2C)cc1,99.0*,x,x,x,-4.5,x
CCOC(=O)C1=C(C)NC(C)=C(C(=O)OCCNC(=O)c2cccnc2)C1c1cccc([N+](=O)[O-])c1 (stereo not given),4.8,x,x,x,1.8,x
COc1ccccc1NS(=O)(=O)c1cc([N+](=O)[O-])ccc1N/N=C/c1c(C)[nH]c2ccccc12,0.5,66.2*[fluorescence artefact?],-3.05,-3.15*,-0.5,-0.0725
CCOC(=O)Cc1csc(NC(=O)c2sc3nc4cc(C)ccc4cc3c2N)n1,23.7,x,x,x,-2.5,x
CCc1ccc(OCCNC(=O)c2cccs2)cc1,39.6,6.2,-5.93*,-0.02,x,-0.519
O=[N+]([O-])c1ccc(N/N=C/c2c[nH]c3ccccc23)c(S(=O)(=O)Nc2ccc(Cl)cc2)c1,14.8,64.6*[fluorescence artefact?],x,-3,-1.5,x
O=C(O)CSc1nc2ccccc2o1,19.6,7.0,x,1.84,0.6,-8.58*
